Assay results from ChEMBL document CHEMBL1157054, “Design, synthesis and biological evaluation of indane-2-arylhydrazinylmethylene-1,3-diones and indol-2-aryldiazenylmethylene-3-ones as beta-amyloid aggregation inhibitors” (Eur J Med Chem, 2010).
pIC50: −log10 of the molar value. Activity calls are given as the source filed them. The calls are words filed in the database; no cut-off is given here.

Test: Inhibition of amyloid beta (1 to 40) aggregation assessed as inhibition of protofibril formation after 3 days
Procedure, shortened: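 Aβ1-40 (30 µM) with compound at 50 µM in 0.217 M phosphate buffer pH 8.0, 10% ethanol, incubated at 37 °C up to 7 days; aliquots taken at time points, applied to carbon-coated grids, negatively stained with 2% uranyl acetate, imaged by TEM at 60 kV, 60,000-fold magnification; qualitative fibril/protofibril assessment.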

| SMILES | inhibition |
| --- | --- |
| CC(C)c1ccc(/N=N/C=C2Nc3ccccc3C2=O)cc1 | Active |

Test: Inhibition of amyloid beta (1 to 40) aggregation assessed as inhibition of fibril formation at 100 uM by thioflavin T fluorescent dye assay
Procedure, shortened: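 Aβ1-40 (HFIP-treated, lyophilized) at 30 µM in PBS (0.01 M, NaCl 0.1 M, pH 7.4) with 2% HFIP and 10% DMSO, test compound 100 µM; triplicate incubations, 2 h at 25 °C. Sample mixed with 25 µM ThT in 0.025 M phosphate pH 6.0; fluorescence ex 440/em 485 nm. Percent inhibition = 100 − [(Fi − Fb)/F0]×100, blank-corrected against free Aβ aggregation.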

| SMILES | inhibition |
| --- | --- |
| O=C1C(=C/N=N/c2ccc(Cl)c(Cl)c2)Nc2ccc(Br)cc21 | 23% |
| O=c1c(=NNc2ccc(Cl)cc2)c(=O)c2ccccc12 | 38% |
| O=C1C(=C/N=N/c2ccc(Cl)cc2)Nc2ccc(Br)cc21 | 20% |
| O=C1C(=C/N=N/c2ccc(Cl)cc2)Nc2ccccc21 | 33% |
| O=C1CCC(=O)C1=CNNc1ccc(Cl)cc1 | 44% |
| O=C1C(=CNNc2ccccc2)C(=O)c2ccccc21 | 49% |
| Cc1ccc(NNC=C2C(=O)c3ccccc3C2=O)cc1 | 44% |

Test: Inhibition of amyloid beta (1 to 40) aggregation assessed as inhibition of fibril formation by thioflavin T fluorescent dye assay
Procedure, shortened: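 ThT fluorimetric assay on HFIP-pretreated Aβ1-40, 30 µM in PBS pH 7.4 containing 2% HFIP and 10% DMSO, incubated 2 h at 25 °C. Fluorescence read after mixing with 25 µM ThT (phosphate pH 6.0), ex 440/em 485 nm, blank-corrected vs inhibitor-free aggregation. IC50 from 5-7 concentrations tested in triplicate, three independent experiments.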

| SMILES | pIC50 |
| --- | --- |
| O=C1C(=CNNc2cccc(Cl)c2)C(=O)c2ccccc21 | 4.74 |
| O=C1C(=C/N=N/c2ccccc2Cl)Nc2ccccc21 | 4.89 |
| COc1ccc2[nH]cc(/C=N\Nc3ccc(Cl)cc3)c2c1 | 4.64 |
| O=C1C(=C/N=N/c2ccccc2Cl)Nc2ccc(Br)cc21 | 5.11 |
| CC(C)c1ccc(/N=N/C=C2Nc3ccccc3C2=O)cc1 | 5.85 |
| O=C1C(=CNNc2ccc(Cl)cc2)C(=O)c2ccccc21 | 4.64 |
| O=C1C(=CNNc2ccccc2Cl)C(=O)c2ccccc21 | 4.49 |
| O=C1C(=C/N=N/c2cccc(Cl)c2)Nc2ccccc21 | 5.60 |
| Cc1ccc(/N=N/C=C2Nc3ccccc3C2=O)cc1 | 5.44 |
| CC(C)c1ccc(NNC=C2C(=O)c3ccccc3C2=O)cc1 | 4.74 |
| O=c1c(O)c(-c2ccc(O)c(O)c2)oc2cc(O)cc(O)c12 [QUERCETIN] | 6.10 |
| O=C1C(=C/N=N/c2cccc(Cl)c2)Nc2ccc(Br)cc21 | 5.36 |
| O=C1C(=C/N=N/c2ccccc2)Nc2ccccc21 | 5.06 |
| O=C1C(=C/N=N/c2ccccc2)Nc2ccc(Br)cc21 | 4.46 |
| Cc1ccc(/N=N/C=C2Nc3ccc(Br)cc3C2=O)cc1 | 4.29 |
| CC(C)c1ccc(/N=N/C=C2Nc3ccc(Br)cc3C2=O)cc1 | 4.64 |
